We go through five compounds from ChEMBL document CHEMBL1141152, “Efficient transfection of DNA by liposomes formulated with cationic gemini amphiphiles” (2005).

Molecules are shown by their SMILES.

What all share (assay type): functional, Rattus norvegicus
Assay [1] is described as follows: Percentage survived cells of LA7 cell line done for 6 hr with compound (85 uM) in trypan blue exclusion dye test. The procedure, abridged: (§1)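 LA7 rat mammary adenocarcinoma cells grown in DMEM with 10% FCS, penicillin/streptomycin, insulin and hydrocortisone (50 ng/mL each). Exposed 6 h to DMPC/cationic amphiphile liposomes (1/1; doubled amphiphile for single-headgroup surfactant), concentrations 425 μM to 8.5 μM; medium then replaced. Viability by Trypan blue exclusion 24 h later, counting unstained cells. Duplicates, at least five times; typical experiment shown.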

A short description of assay [2]: Percentage survived cells of LA7 cell line done for 6 hr with compound (213 uM) in trypan blue exclusion dye test. An outline of the steps:
as §1

Assay [3] in a line: Percentage survived cells of LA7 cell line done for 6 hr with compound (8.5 uM) in trypan blue exclusion dye test. An outline of the steps:
as §1

A short description of assay [4]: Percentage survived cells of LA7 cell line done for 6 hr with compound (21.3 uM) in trypan blue exclusion dye test. The procedure, abridged:
as §1

Assay [5] in a line: Percentage survived cells of LA7 cell line done for 6 hr with compound (42.5 uM) in trypan blue exclusion dye test. An outline of the steps:
as §1

Regarding `CCCCCCCCCCCCCCCC[N+](C)(C)CCOC.[Br-]`, the Survival in assay [1] was found to be 80%; in assay [2], 50%; in assay [3], 100%; in assay [4], 100%; in assay [5] it was 100%.
With `CCCCCCCCCCCCCCCC[N+](C)(C)CCCC[N+](C)(C)CCCCCCCCCCCCCCCC.[Br-].[Br-]` [CATIONIC AMPHIPHILE], the Survival in assay [1] worked out at 80%; in assay [2], 50%; in assay [3] it was 100%; in assay [4], 100%; in assay [5] it was 100%.
In the case of `CCCCCCCCCCCCCCCC[N+](C)(C)C[C@@H](OC)[C@@H](C[N+](C)(C)CCCCCCCCCCCCCCCC)OC.[Br-].[Br-]` [CATIONIC AMPHIPHILE], the Survival in assay [3] is 100%.
Consider `CCCCCCCCCCCCCCCC[N+](C)(C)C[C@H](OC)[C@@H](C[N+](C)(C)CCCCCCCCCCCCCCCC)OC.[Br-].[Br-]` [CATIONIC AMPHIPHILE], for which the figures for the Survival in assay [3], in assay [4] and in assay [5] were 100%, 80% and 30%, respectively.
In the same order, the values of `CCCCCCCCCCCCCCCC[N+](C)(C)C[C@H](OC)[C@H](C[N+](C)(C)CCCCCCCCCCCCCCCC)OC.[Br-].[Br-]` [CATIONIC AMPHIPHILE] are 100%, 90% and 10%.
